The source of these data is ChEMBL document CHEMBL3351278, “Pyridine-3-carboxamide-6-yl-ureas as novel inhibitors of bacterial DNA gyrase: structure based design, synthesis, SAR and antimicrobial activity” (Eur J Med Chem, 2014).

pIC50: −log10 of the molar value. ≈ marks a conversion by molar mass, not a printed value. Some results are limits rather than exact numbers.

In one data set the target is DNA gyrase (Escherichia coli, UniProt P0AES4+P0AES6). The data set can be described thus: Inhibition of Escherichia coli GyrB A2B2 subunits assessed reduction in DNA supercoiling activity by malachite green dye based by spectrophotometry. In kind it is protein-complex assay. In short, it runs like this: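 Inhibition was measured as loss of ATPase activity of the E. coli GyrB enzyme and reported as IC50.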

In data set [1] the test system is Staphylococcus aureus. The data set can be described thus: Antibacterial activity against Staphylococcus aureus ATCC 29213 incubated for 24 hrs by broth microdilution method. In kind it is functional. As to conditions: ATCC 29213, 24 h. A general note: Dilution methods test growth across graded concentrations, often in twofold steps.
A further data set has as its system Enterococcus faecalis. Briefly: Antibacterial activity against Enterococcus faecalis ATCC 29212 incubated for 24 hrs by broth microdilution method. Conditions: ATCC 29212, 24 h. In kind it is functional.
The test system of data set [2] is Streptococcus pyogenes. Briefly: Antibacterial activity against Streptococcus pyogenes ATCC 51339 incubated for 24 hrs by broth microdilution method. In kind it is functional. Conditions: ATCC 51339, 24 h.
The test system of another data set is Haemophilus influenzae. Briefly: Antibacterial activity against Haemophilus influenzae ATCC 49247 incubated for 24 hrs by broth microdilution method. In kind it is functional. As to conditions: ATCC 49247, 24 h.
A short description of data set [3]: Retention time of the compound by HPLC method. In kind it is physicochemical.
Data set [4] has as its system Staphylococcus aureus. Briefly: Antibacterial activity against Staphylococcus aureus ATCC 29213 expressing GyrB T173N mutant incubated for 24 hrs by broth microdilution method. In kind it is functional. Conditions: ATCC 29213, 24 h.
The test system of data set [5] is Streptococcus pyogenes. The data set can be described thus: Antibacterial activity against Streptococcus pyogenes ATCC 51339 expressing ParE A53S mutant incubated for 24 hrs by broth microdilution method. In kind it is functional. Conditions: ATCC 51339, 24 h.

The term pIC50 denotes the negative decadic logarithm of the IC50, by convention in mol/L. Low readings indicate a high IC50, high ones a low IC50. On to `CCNC(=O)Nc1ccc(C(=O)Nc2cccnc2)cn1`, for which the negative logarithm of the IC50 (pIC50) against DNA gyrase was 5.22. Also, the MIC in the data set with Staphylococcus aureus [1] was greater than 256 µg/mL; against Enterococcus faecalis, 256 µg/mL (≈ 897 µM); against Streptococcus pyogenes [2], 32 µg/mL (≈ 112 µM); in the data set on Haemophilus influenzae, greater than 256 µg/mL. In data set [3], this compound showed a Retention_time of 1.25 min.
On to `CCNC(=O)Nc1ccc(C(=O)Nc2ccccc2)cn1`, for which the negative-log IC50 (pIC50) at DNA gyrase is 5.11. Further, the MIC is greater than 64 µg/mL in the data set on Staphylococcus aureus [1], greater than 16 µg/mL against Enterococcus faecalis, greater than 16 µg/mL with Streptococcus pyogenes [2] and greater than 16 µg/mL in the data set on Haemophilus influenzae. Also, the Retention_time in data set [3] worked out at 1.69 min.
With `CCNC(=O)Nc1ccc(C(=O)Nc2cccc(Cl)c2)cn1`, the pIC50 on DNA gyrase is 5.80. Besides, the MIC in the data set on Staphylococcus aureus [1] is 16 µg/mL (≈ 50.2 µM); against Enterococcus faecalis it was 16 µg/mL (≈ 50.2 µM); with Streptococcus pyogenes [2] it was 16 µg/mL (≈ 50.2 µM); with Haemophilus influenzae, greater than 64 µg/mL; against Staphylococcus aureus [4] it was greater than 64 µg/mL; against Streptococcus pyogenes [5], greater than 64 µg/mL. This compound came in with a Retention_time in data set [3] of 1.84 min.
On to `CCNC(=O)Nc1ccc(C(=O)Nc2ccccc2Cl)cn1`, for which the pIC50 at DNA gyrase is 5.68. In addition, the MIC against Staphylococcus aureus [1], with Enterococcus faecalis, in the data set with Streptococcus pyogenes [2] and in the data set with Haemophilus influenzae was greater than 64 µg/mL each time. For the same compound, in data set [3], the Retention_time came to 1.7 min.
The compound `CCNC(=O)Nc1ccc(C(=O)Nc2ccc(Cl)cc2)cn1` gave a negative logarithm of the IC50 (pIC50) at DNA gyrase of 5.48. For the same compound, the MIC against Staphylococcus aureus [1], in the data set on Enterococcus faecalis, in the data set with Streptococcus pyogenes [2] and against Haemophilus influenzae was greater than 64 µg/mL each time. The compound also yielded a Retention_time in data set [3] of 1.83 min.
With `CCNC(=O)Nc1ccc(C(=O)Nc2cccc(C#N)c2)cn1`, the negative logarithm of the IC50 (pIC50) against DNA gyrase was 5.42. For the same compound, the MIC against Staphylococcus aureus [1] is greater than 64 µg/mL; against Enterococcus faecalis, greater than 64 µg/mL; in the data set with Streptococcus pyogenes [2], 32 µg/mL (≈ 103 µM); in the data set on Haemophilus influenzae it was greater than 64 µg/mL. In data set [3], this compound yielded a Retention_time of 1.69 min.
As to `CCNC(=O)Nc1ccc(C(=O)Nc2cccc(C(N)=O)c2)cn1`, the pIC50 at DNA gyrase was 4.61. Moreover, the MIC with Staphylococcus aureus [1], against Enterococcus faecalis, against Streptococcus pyogenes [2] and in the data set with Haemophilus influenzae was greater than 256 µg/mL each time. In addition, the Retention_time in data set [3] is on record as 1.44 min.
`CCNC(=O)Nc1ccc(C(=O)Nc2cccc(CC)c2)cn1` had a pIC50 against DNA gyrase of 4.39. Besides, the MIC in the data set with Staphylococcus aureus [1], in the data set on Enterococcus faecalis, in the data set on Streptococcus pyogenes [2] and with Haemophilus influenzae was greater than 256 µg/mL throughout. This compound also returned a Retention_time in data set [3] of 1.84 min.
For `CCNC(=O)Nc1ccc(C(=O)Nc2ccc(OC)c(OC)c2)cn1`, the pIC50 against DNA gyrase was 5.21. Besides, the MIC with Staphylococcus aureus [1] was greater than 64 µg/mL; against Enterococcus faecalis, 32 µg/mL (≈ 92.9 µM); in the data set on Streptococcus pyogenes [2], 32 µg/mL (≈ 92.9 µM); against Haemophilus influenzae, greater than 64 µg/mL; in the data set with Streptococcus pyogenes [5], greater than 64 µg/mL. In data set [3], this compound showed a Retention_time of 1.59 min.
Regarding `CCNC(=O)Nc1ccc(C(=O)Nc2cc(Cl)ccc2C)cn1`, the pIC50 against DNA gyrase is 5.12. The MIC with Staphylococcus aureus [1], against Enterococcus faecalis, against Streptococcus pyogenes [2] and against Haemophilus influenzae was greater than 64 µg/mL throughout. The same compound yielded a Retention_time in data set [3] of 1.77 min.
Consider `CCNC(=O)Nc1ccc(C(=O)Nc2ccncc2)cn1`, for which, on DNA gyrase, the negative-log IC50 (pIC50) was 5.46. Also, the MIC in the data set on Staphylococcus aureus [1] was greater than 64 µg/mL; with Enterococcus faecalis, 64 µg/mL (≈ 224 µM); in the data set on Streptococcus pyogenes [2], 64 µg/mL (≈ 224 µM); with Haemophilus influenzae, greater than 64 µg/mL. In data set [3], this compound had a Retention_time of 1.19 min.
Turning to `CCNC(=O)Nc1ccc(C(=O)Nc2ccnc(C)c2)cn1`, the negative logarithm of the IC50 (pIC50) against DNA gyrase is 5.28. Moreover, the MIC with Staphylococcus aureus [1], with Enterococcus faecalis, in the data set on Streptococcus pyogenes [2] and in the data set with Haemophilus influenzae was greater than 64 µg/mL each time. The Retention_time in data set [3] came out at 1.24 min.
As to `CCNC(=O)Nc1ccc(C(=O)Nc2cc(C(=O)OC)ccn2)cn1`, the pIC50 at DNA gyrase was 4.85. Also, the MIC against Staphylococcus aureus [1], with Enterococcus faecalis, against Streptococcus pyogenes [2] and with Haemophilus influenzae was greater than 64 µg/mL each time. This compound came in with a Retention_time in data set [3] of 1.66 min.
